Assay results reported in ChEMBL document CHEMBL1275556, “High prevalence of plasmid-mediated quinolone resistance genes qnr and aac(6')-Ib-cr in clinical isolates of Enterobacteriaceae from nine teaching hospitals in China” (2008).
Converted amounts (≈) assume the structure as drawn.

Columns and labels:
Assay type in all cases: functional
[1] = system: Klebsiella pneumoniae; assay: Antimicrobial activity against aac(6')-Ib-cr-positive Klebsiella pneumoniae JN132T harboring qnrB gene by agar dilution method
Method in brief: (§1)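 Transconjugants were made by conjugating a qnr/aac(6')-Ib-cr donor with azide-resistant E. coli J53. Selection used Trypticase soy agar with sodium azide 150 µg/ml and sulfamethoxazole 180 µg/ml. […] MICs were read by CLSI agar dilution (M7-A7) and interpreted per M100-S17.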

[2] = system: Citrobacter freundii; assay: Antimicrobial activity against aac(6')-Ib-cr-positive Citrobacter freundii TJ15 harboring GyrA T83I, ParC S80I mutant, wild-type GyrB, qnrB genes by agar dilution method
Method in brief: (§2)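 MICs were determined by the CLSI agar dilution method (M7-A7) and interpreted against CLSI M100-S17 breakpoints.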

[3] = system: Klebsiella pneumoniae; assay: Antimicrobial activity against aac(6')-Ib-cr-negative Klebsiella pneumoniae SY22T harboring qnrS gene by agar dilution method in presence of clavulanic acid
Method in brief: (§3)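 Transconjugants came from conjugation of qnr and/or aac(6')-Ib-cr-carrying donors with azide-resistant E. coli J53. […] MICs were determined by CLSI agar dilution (M7-A7) and interpreted by M100-S17.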

[4] = system: Citrobacter freundii; assay: Antimicrobial activity against aac(6')-Ib-cr-negative Citrobacter freundii JN64 harboring GyrA T83I, wild-type ParC, GyrB and qnrA genes by agar dilution method; method in brief: as §2
[5] = system: Enterobacter cloacae; assay: Antimicrobial activity against aac(6')-Ib-cr-negative Enterobacter cloacae GZ51T harboring qnrA gene by agar dilution method in presence of clavulanic acid; method in brief: as §3
[6] = system: Enterobacter cloacae; assay: Antimicrobial activity against aac(6')-Ib-cr-negative Enterobacter cloacae GZ47 harboring qnrB and qnrS genes by agar dilution method in presence of clavulanic acid
Method in brief: (§4)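 MICs measured by CLSI agar dilution (M7-A7) and interpreted against CLSI M100-S17 breakpoints. Strains were clinical Enterobacteriaceae isolates or the azide-resistant E. coli J53 recipient.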

[7] = system: Citrobacter freundii; assay: Antimicrobial activity against aac(6')-Ib-cr-negative Citrobacter freundii JN64T harboring qnrA gene by agar dilution method; method in brief: as §2
[8] = system: Klebsiella pneumoniae; assay: Antimicrobial activity against aac(6')-Ib-cr-positive Klebsiella pneumoniae JN132T harboring qnrB gene by agar dilution method in presence of clavulanic acid
Method in brief: (§5)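 Transconjugants came from conjugation of qnr and/or aac(6')-Ib-cr donors into azide-resistant E. coli J53. […] MICs were measured by CLSI agar dilution (M7-A7) and interpreted per M100-S17.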

[9] = system: Enterobacter cloacae; assay: Antimicrobial activity against aac(6')-Ib-cr-negative Enterobacter cloacae GZ51 harboring qnrA gene by agar dilution method
[10] = system: Enterobacter cloacae; assay: Antimicrobial activity against aac(6')-Ib-cr-negative Enterobacter cloacae GZ47 harboring qnrB and qnrS genes by agar dilution method
[11] = system: Citrobacter freundii; assay: Antimicrobial activity against aac(6')-Ib-cr-positive Citrobacter freundii JN1 harboring GyrA T83I, ParC S80I mutant, wild-type GyrB and qnrA genes by agar dilution method; method in brief: as §2
[12] = system: Klebsiella pneumoniae; assay: Antimicrobial activity against aac(6')-Ib-cr-positive Klebsiella pneumoniae WH99T harboring qnrB gene by agar dilution method; method in brief: as §1
[13] = system: Citrobacter freundii; assay: Antimicrobial activity against aac(6')-Ib-cr-positive Citrobacter freundii PU55 harboring GyrA T83I, ParC S80I mutant, wild-type GyrB, qnrA genes by agar dilution method in presence of clavulanic acid; method in brief: as §2
[14] = system: Escherichia coli; assay: Antimicrobial activity against aac(6')-Ib-cr-negative Escherichia coli PU12 harboring GyrA S83L mutant, wild-type GyrB, ParC and qnrS genes by agar dilution method in presence of clavulanic acid
Method in brief: (§6)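 MICs were determined by CLSI agar dilution (M7-A7) and interpreted by CLSI M100-S17 breakpoints. The curator's line names the β-lactamase inhibitor added.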

[15] = system: Escherichia coli; assay: Antimicrobial activity against aac(6')-Ib-cr-negative Escherichia coli PU12T harboring wild-type GyrA, GyrB, ParC and qnrS genes by agar dilution method; method in brief: as §2
[16] = system: Citrobacter freundii; assay: Antimicrobial activity against aac(6')-Ib-cr-positive Citrobacter freundii PU55T harboring wild-type GyrA, ParC, GyrB and qnrA genes by agar dilution method in presence of clavulanic acid; method in brief: as §3
[17] = system: Escherichia coli; assay: Antimicrobial activity against aac(6')-Ib-cr-positive Escherichia coli FJ3T harboring wild-type GyrA, ParC, GyrB and qnrB genes by agar dilution method in presence of clavulanic acid; method in brief: as §3
[18] = system: Enterobacter cloacae; assay: Antimicrobial activity against aac(6')-Ib-cr-negative Enterobacter cloacae SH39T harboring qnrA gene by agar dilution method in presence of clavulanic acid; method in brief: as §3
[19] = system: Enterobacter cloacae; assay: Antimicrobial activity against aac(6')-Ib-cr-negative Enterobacter cloacae FJ61 harboring GyrA S83I, GyrA D87A, ParC S80I mutant, wild-type GyrB and qnrS genes by agar dilution method
[20] = system: Klebsiella pneumoniae; assay: Antimicrobial activity against aac(6')-Ib-cr-positive Klebsiella pneumoniae SY26T harboring wild-type GyrA, ParC, GyrB and qnrB genes by agar dilution method in presence of Tazobactam; method in brief: as §1
[21] = system: Citrobacter freundii; assay: Antimicrobial activity against aac(6')-Ib-cr-positive Citrobacter freundii PU55 harboring GyrA T83I, ParC S80I mutant, wild-type GyrB, qnrA genes by agar dilution method in presence of Tazobactam; method in brief: as §6
[22] = system: Citrobacter freundii; assay: Antimicrobial activity against aac(6')-Ib-cr-negative Citrobacter freundii JN64T harboring qnrA gene by agar dilution method in presence of Tazobactam; method in brief: as §2
[23] = system: Klebsiella pneumoniae; assay: Antimicrobial activity against aac(6')-Ib-cr-negative Klebsiella pneumoniae SY22T harboring qnrS gene by agar dilution method in presence of Tazobactam; method in brief: as §2
[24] = system: Enterobacter cloacae; assay: Antimicrobial activity against aac(6')-Ib-cr-negative Enterobacter cloacae GZ51T harboring qnrA gene by agar dilution method in presence of Tazobactam; method in brief: as §2
[25] = system: Enterobacter cloacae; assay: Antimicrobial activity against aac(6')-Ib-cr-negative Enterobacter cloacae WH42T harboring qnrA gene by agar dilution method in presence of Tazobactam; method in brief: as §2
[26] = system: Enterobacter cloacae; assay: Antimicrobial activity against aac(6')-Ib-cr-negative Enterobacter cloacae GZ47 harboring qnrB and qnrS genes by agar dilution method in presence of Tazobactam; method in brief: as §2
[27] = system: Escherichia coli; assay: Antimicrobial activity against aac(6')-Ib-cr-positive Escherichia coli FJ3T harboring wild-type GyrA, ParC, GyrB and qnrB genes by agar dilution method in presence of Tazobactam; method in brief: as §5
[28] = system: Klebsiella pneumoniae; assay: Antimicrobial activity against aac(6')-Ib-cr-negative Klebsiella pneumoniae SY22 harboring GyrA S83I, ParC S80I mutant, wild-type GyrB and qnrS genes by agar dilution method in presence of Tazobactam; method in brief: as §4
[29] = system: Klebsiella pneumoniae; assay: Antimicrobial activity against aac(6')-Ib-cr-positive Klebsiella pneumoniae GZ40 harboring GyrA S83I, ParC S80I mutant, wild-type GyrB and qnrB genes by agar dilution method in presence of Tazobactam; method in brief: as §2
[30] = system: Citrobacter freundii; assay: Antimicrobial activity against aac(6')-Ib-cr-positive Citrobacter freundii PU55T harboring wild-type GyrA, ParC, GyrB and qnrA genes by agar dilution method in presence of Tazobactam; method in brief: as §2

`CO/N=C(\C(=O)N[C@@H]1C(=O)N2C(C(=O)O)=C(COC(C)=O)CS[C@H]12)c1csc(N)n1` [CEFOTAXIME] showed an MIC [1] of 32 mg/L (≈ 70.3 µM), an MIC [2] of 1 mg/L (≈ 2.2 µM) and an MIC [3] of 0.032 mg/L. The MIC [4] was 256 mg/L (≈ 562 µM), the MIC [5] was 0.032 mg/L and the MIC [6] was 8 mg/L. It also gave an MIC [7] of 16 mg/L (≈ 35.1 µM), an MIC [8] of 1 mg/L and an MIC [9] of 64 mg/L (≈ 141 µM). For the same compound, the MIC [10] was 64 mg/L (≈ 141 µM), the MIC [11] was over 256 mg/L and the MIC [12] was 16 mg/L (≈ 35.1 µM). It also gave an MIC [13] of 256 mg/L, an MIC [14] of 0.032 mg/L and an MIC [15] of 16 mg/L (≈ 35.1 µM). The MIC [16] was 0.032 mg/L, the MIC [17] was 0.032 mg/L and the MIC [18] was 0.032 mg/L. It also gave an MIC [19] of 256 mg/L (≈ 562 µM).
With `CCN1CCN(C(=O)N[C@@H](C(=O)N[C@@H]2C(=O)N3[C@@H]2SC(C)(C)[C@@H]3C(=O)O)c2ccccc2)C(=O)C1=O` [PIPERACILLIN] the MIC [20] was 2 mg/L, the MIC [21] was 64 mg/L and the MIC [22] was 4 mg/L. It also gave an MIC [23] of 1 mg/L, an MIC [24] of 2 mg/L and an MIC [25] of 1 mg/L. It also gave an MIC [26] of 4 mg/L, an MIC [27] of 1 mg/L and an MIC [28] of 4 mg/L. The MIC [29] was over 256 mg/L and the MIC [30] was 4 mg/L.
